From ChEMBL document CHEMBL5046221, “Identification of Pyrimidine-Based Lead Compounds for Understudied Kinases Implicated in Driving Neurodegeneration” (J Med Chem, 2022)

Key:
[1] = Effective permeability in PBS at 7.4 incubated for 5 hrs by PAMPA analysis; assay type: ADME; conditions: pH 7.4, 5 h
Method in brief: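 PAMPA: DMSO stocks were diluted in PBS pH 7.4 and placed in the donor compartment, with PBS pH 7.4 in the acceptor, for 5 h. Both compartments were quantified by CLND against a calibration curve, with background nitrogen correction. Effective permeability was calculated from donor and acceptor concentrations using measured rather than assumed solubility.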

[2] = target: T1, Macrophage colony-stimulating factor 1 receptor (Homo sapiens, UniProt P07333); assay: Inhibition of NanoLuc-fused CSF1R (unknown origin) expressed in HEK293 cells incubated for 2 hrs by NanoBRET assay; assay type: cell-based
[3] = target: T2, Non-receptor tyrosine-protein kinase TYK2 (Homo sapiens, UniProt P29597); assay: Inhibition of human TYK2 (875 to end residues) using GGMEDIYFEFMGGKKK as substrate measured after 40 mins in presence of [gamma33P]ATP by radiometric scintillation counting method
Method in brief: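 Eurofins radiometric enzymatic assay with ATP at Km for each kinase. IC50 was derived from a 9-point dose–response curve run in duplicate.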

[4] = target: MAP/microtubule affinity-regulating kinase 3 (Homo sapiens, UniProt P27448); assay: Displacement of tracer K9 from NLuc fused MARK3 (unknown origin) expressed in HEK293 cells by NanoBRET assay; assay type: cell-based
[5] = target: T3, Serine/threonine-protein kinase TBK1 (Homo sapiens, UniProt Q9UHD2); assay: Displacement of tracer K5 from NLuc fused TBK1 (unknown origin) expressed in HEK293 cells by NanoBRET assay; assay type: cell-based
T3 sequence (Q9UHD2 whole entry): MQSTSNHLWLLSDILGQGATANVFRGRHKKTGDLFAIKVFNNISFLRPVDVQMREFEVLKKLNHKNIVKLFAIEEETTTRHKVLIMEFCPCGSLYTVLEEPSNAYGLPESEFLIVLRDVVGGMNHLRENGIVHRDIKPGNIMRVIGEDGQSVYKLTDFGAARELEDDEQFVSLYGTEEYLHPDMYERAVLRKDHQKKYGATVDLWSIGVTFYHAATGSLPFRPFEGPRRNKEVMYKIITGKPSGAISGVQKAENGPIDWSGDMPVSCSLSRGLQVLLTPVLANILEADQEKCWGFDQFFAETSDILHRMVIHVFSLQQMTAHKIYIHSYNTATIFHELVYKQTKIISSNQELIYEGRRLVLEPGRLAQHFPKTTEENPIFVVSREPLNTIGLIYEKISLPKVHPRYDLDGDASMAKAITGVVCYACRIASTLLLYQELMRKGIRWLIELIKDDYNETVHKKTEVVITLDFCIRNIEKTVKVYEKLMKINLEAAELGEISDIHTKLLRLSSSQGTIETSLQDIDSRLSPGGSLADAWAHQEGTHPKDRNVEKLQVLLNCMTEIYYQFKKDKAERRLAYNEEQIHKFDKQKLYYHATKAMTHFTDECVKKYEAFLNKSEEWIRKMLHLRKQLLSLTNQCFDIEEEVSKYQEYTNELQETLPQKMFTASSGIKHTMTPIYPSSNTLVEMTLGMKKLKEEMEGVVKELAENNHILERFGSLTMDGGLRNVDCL
Method in brief: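 HEK293 cells grown in DMEM with 10% FBS at 37 °C, 5% CO2. NanoBRET assay run in dose–response per manufacturer's protocol with tracer K-5 at 0.5 μM. SEM calculated for assays run more than once.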

[6] = Kinetic solubility of compound in PBS at pH 7.4 incubated for 24 hrs by chemiluminscent nitrogen detection method; assay type: physicochemical; conditions: buffer, pH 7.4, 24 h
Method in brief: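 Filtrates were quantified by total chemiluminescent nitrogen determination against a calibration curve, with correction for background nitrogen from DMSO and medium.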

[7] = target: T4, Serine/threonine-protein kinase 17A (Homo sapiens, UniProt Q9UEE5); assay: Displacement of tracer K9 from NLuc fused DRAK1 (unknown origin) expressed in HEK293 cells by NanoBRET assay; assay type: cell-based
T4 sequence (Q9UEE5 whole entry): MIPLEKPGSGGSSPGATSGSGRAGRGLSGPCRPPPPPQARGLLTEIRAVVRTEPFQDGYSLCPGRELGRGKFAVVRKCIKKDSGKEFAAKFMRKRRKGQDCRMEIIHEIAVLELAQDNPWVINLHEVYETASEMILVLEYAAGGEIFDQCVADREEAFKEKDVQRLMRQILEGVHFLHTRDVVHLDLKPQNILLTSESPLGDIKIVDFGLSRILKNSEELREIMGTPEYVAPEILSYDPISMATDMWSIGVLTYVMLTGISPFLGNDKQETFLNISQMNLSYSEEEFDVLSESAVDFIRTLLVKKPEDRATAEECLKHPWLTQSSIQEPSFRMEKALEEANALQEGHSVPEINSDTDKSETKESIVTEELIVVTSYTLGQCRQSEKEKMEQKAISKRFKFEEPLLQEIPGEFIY

[8] = target: T5, MAP/microtubule affinity-regulating kinase 4 (Homo sapiens, UniProt Q96L34); assay: Displacement of tracer K5 from NLuc fused MARK4 (unknown origin) expressed in HEK293 cells by NanoBRET assay; assay type: cell-based
T5 sequence (Q96L34 whole entry): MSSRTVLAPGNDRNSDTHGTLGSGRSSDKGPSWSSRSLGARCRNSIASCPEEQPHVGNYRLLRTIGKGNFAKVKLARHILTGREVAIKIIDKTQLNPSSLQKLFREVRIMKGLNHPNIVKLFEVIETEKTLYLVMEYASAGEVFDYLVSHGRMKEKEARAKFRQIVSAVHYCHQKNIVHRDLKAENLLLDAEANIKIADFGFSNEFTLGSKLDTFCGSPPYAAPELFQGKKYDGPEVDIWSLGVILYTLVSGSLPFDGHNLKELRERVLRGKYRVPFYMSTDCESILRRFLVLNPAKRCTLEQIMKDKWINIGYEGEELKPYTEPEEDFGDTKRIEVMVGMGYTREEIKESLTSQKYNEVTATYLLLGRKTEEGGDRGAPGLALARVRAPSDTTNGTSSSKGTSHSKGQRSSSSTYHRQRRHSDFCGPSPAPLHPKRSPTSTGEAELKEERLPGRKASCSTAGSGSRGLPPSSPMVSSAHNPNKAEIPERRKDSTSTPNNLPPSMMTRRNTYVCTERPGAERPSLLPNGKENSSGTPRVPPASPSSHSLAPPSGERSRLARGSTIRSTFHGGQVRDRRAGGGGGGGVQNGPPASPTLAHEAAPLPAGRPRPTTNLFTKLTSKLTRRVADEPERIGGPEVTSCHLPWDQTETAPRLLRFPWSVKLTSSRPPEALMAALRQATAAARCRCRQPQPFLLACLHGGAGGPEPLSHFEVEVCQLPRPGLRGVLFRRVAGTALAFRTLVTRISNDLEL

[9] = target: Tyrosine-protein kinase JAK2 (Homo sapiens) (UniProt O60674); assay: Inhibition of recombinant human JAK2 (808 to end residues) using KTFCGTPEYLAPEVRREPRILSEEEQEMFRDFDYIADWC as substrate at 1 uM incubated for 40 mins in presence of [gamma-33P-ATP] by radiometric scintillation assay relative to control
Method in brief: (§1)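 Eurofins radiometric kinase assay with ATP at Km for each kinase. Compound was tested at a single 1 μM concentration in duplicate, and the result is reported as percent of control.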

[10] = target: T2, Non-receptor tyrosine-protein kinase TYK2; assay: Inhibition of NanoLuc-fused TYK2 (unknown origin) expressed in HEK293 cells incubated for 2 hrs by NanoBRET assay; assay type: cell-based
Method in brief: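 Cellular NanoBRET target-engagement assays were run by Carna Biosciences to the manufacturer's protocol. Dose–response was in singlicate, with compounds tested at concentrations up to 10 μM.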

[11] = target: T1, Macrophage colony-stimulating factor 1 receptor; assay: Inhibition of recombinant human FMS (538 to end residues) using KKKSPGEYVNIEFG as substrate measured after 40 mins in presence of [gamma33P]ATP by radiometric scintillation counting method
Method in brief: (§2)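 Eurofins radiometric kinase assay run at ATP equal to Km for each kinase. 9-point dose–response in duplicate gives the IC50.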

[12] = target: Aurora kinase B (Homo sapiens) (UniProt Q96GD4); assay: Inhibition of full length recombinant human AURKB using AKRRRLSSLRA as substrate at 1 uM incubated for 40 mins in presence of [gamma-33P-ATP] by radiometric scintillation assay relative to control; method in brief: as §1
[13] = target: High affinity nerve growth factor receptor (Homo sapiens, UniProt P04629); assay: Inhibition of human TrkA (440 to end residues) using KKKSPGEYVNIEFG as substrate measured after 40 mins in presence of [gamma33P]ATP by scintillation counting method; method in brief: as §2
[14] = Inhibition of human TTBK1 (1 to 479 residues) using Casein as substrate measured after 40 mins in presence of [gamma33P]ATP by scintillation counting method; method in brief: as §2
[15] = target: BMP-2-inducible protein kinase (Homo sapiens, UniProt Q9NSY1); assay: Inhibition of 1recombinant human BMP2K using myelin basic protein as substrate incubated for 120 mins in presence of [gamma-33P-ATP] by radiometric scintillation assay

MAP/microtubule affinity-regulating kinase 3, sequence (P27448 whole entry, the tested form may be a part): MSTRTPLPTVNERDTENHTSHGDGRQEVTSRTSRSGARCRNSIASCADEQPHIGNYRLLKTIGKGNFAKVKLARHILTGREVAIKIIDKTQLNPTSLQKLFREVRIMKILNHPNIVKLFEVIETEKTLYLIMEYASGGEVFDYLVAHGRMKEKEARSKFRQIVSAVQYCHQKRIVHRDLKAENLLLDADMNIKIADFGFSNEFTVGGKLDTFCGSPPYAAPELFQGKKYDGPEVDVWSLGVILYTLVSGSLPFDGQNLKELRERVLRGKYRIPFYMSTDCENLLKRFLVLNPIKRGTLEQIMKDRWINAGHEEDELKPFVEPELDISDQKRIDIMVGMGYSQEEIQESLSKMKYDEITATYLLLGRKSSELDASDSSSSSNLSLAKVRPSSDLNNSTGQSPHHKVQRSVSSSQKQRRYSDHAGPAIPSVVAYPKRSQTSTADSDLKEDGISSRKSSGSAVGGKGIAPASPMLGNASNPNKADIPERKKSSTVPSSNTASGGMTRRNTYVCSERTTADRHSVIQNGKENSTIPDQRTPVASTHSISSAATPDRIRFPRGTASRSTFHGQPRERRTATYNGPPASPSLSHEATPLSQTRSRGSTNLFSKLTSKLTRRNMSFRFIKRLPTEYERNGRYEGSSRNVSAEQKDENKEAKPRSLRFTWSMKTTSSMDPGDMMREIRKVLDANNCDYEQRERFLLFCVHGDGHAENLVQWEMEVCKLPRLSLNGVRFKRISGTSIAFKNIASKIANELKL
T2 sequence (P29597 whole entry): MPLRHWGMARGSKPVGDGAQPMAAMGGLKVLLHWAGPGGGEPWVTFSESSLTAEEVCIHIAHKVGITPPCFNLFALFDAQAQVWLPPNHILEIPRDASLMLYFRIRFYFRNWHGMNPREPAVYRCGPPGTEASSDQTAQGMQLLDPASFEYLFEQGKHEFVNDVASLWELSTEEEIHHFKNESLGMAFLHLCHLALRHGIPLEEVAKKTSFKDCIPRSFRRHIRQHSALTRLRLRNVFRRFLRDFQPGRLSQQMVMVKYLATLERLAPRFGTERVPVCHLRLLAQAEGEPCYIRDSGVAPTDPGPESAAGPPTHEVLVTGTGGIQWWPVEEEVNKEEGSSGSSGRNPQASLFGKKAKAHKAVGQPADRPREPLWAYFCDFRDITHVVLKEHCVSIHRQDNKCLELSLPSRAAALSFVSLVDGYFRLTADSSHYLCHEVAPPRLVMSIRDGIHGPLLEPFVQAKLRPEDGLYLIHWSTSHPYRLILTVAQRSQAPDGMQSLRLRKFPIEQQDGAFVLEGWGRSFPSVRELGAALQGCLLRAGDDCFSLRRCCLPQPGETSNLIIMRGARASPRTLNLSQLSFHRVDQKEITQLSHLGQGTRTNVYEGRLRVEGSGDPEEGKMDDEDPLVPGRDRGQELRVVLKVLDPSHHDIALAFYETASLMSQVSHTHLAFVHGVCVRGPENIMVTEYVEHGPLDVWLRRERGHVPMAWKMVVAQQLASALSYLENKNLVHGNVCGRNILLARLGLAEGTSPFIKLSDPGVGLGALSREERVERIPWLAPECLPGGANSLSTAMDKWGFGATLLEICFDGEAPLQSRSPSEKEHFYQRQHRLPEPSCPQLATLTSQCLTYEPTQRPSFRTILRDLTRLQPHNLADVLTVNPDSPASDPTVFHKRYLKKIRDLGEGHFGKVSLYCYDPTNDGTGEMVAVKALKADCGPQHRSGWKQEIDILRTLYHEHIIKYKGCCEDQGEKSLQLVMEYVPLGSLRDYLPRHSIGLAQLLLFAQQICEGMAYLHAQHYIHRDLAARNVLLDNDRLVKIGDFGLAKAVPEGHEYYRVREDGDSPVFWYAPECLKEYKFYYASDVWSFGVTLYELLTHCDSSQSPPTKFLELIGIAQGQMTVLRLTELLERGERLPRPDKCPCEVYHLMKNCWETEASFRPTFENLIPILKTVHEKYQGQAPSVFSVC
T1 sequence (P07333 whole entry, the tested form may be a part): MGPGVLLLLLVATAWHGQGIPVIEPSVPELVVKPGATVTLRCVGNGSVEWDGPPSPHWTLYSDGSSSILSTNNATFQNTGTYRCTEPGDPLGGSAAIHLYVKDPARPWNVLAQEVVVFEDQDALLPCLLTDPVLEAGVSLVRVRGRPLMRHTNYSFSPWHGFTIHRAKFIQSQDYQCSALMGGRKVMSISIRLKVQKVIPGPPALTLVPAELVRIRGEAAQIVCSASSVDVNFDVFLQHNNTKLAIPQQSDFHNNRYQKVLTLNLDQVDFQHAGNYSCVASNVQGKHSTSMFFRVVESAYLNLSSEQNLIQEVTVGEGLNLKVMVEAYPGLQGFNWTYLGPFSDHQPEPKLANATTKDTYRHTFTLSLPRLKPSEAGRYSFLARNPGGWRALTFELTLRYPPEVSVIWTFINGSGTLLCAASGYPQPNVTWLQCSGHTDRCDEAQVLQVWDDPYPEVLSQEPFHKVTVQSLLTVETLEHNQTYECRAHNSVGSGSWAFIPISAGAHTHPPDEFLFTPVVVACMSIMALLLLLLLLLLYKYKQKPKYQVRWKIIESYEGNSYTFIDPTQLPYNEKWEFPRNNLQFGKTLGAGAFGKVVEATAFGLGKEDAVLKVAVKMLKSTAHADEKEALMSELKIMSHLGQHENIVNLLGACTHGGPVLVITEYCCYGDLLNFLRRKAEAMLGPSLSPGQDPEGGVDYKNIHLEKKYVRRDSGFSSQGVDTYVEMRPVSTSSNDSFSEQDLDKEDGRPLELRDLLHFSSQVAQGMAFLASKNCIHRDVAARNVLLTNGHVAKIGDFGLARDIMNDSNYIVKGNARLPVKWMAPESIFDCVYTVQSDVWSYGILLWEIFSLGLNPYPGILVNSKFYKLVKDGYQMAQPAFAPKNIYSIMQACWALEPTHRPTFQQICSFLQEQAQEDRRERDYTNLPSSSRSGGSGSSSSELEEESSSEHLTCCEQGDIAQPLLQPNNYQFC
Tyrosine-protein kinase JAK2 (Homo sapiens), sequence (O60674 whole entry): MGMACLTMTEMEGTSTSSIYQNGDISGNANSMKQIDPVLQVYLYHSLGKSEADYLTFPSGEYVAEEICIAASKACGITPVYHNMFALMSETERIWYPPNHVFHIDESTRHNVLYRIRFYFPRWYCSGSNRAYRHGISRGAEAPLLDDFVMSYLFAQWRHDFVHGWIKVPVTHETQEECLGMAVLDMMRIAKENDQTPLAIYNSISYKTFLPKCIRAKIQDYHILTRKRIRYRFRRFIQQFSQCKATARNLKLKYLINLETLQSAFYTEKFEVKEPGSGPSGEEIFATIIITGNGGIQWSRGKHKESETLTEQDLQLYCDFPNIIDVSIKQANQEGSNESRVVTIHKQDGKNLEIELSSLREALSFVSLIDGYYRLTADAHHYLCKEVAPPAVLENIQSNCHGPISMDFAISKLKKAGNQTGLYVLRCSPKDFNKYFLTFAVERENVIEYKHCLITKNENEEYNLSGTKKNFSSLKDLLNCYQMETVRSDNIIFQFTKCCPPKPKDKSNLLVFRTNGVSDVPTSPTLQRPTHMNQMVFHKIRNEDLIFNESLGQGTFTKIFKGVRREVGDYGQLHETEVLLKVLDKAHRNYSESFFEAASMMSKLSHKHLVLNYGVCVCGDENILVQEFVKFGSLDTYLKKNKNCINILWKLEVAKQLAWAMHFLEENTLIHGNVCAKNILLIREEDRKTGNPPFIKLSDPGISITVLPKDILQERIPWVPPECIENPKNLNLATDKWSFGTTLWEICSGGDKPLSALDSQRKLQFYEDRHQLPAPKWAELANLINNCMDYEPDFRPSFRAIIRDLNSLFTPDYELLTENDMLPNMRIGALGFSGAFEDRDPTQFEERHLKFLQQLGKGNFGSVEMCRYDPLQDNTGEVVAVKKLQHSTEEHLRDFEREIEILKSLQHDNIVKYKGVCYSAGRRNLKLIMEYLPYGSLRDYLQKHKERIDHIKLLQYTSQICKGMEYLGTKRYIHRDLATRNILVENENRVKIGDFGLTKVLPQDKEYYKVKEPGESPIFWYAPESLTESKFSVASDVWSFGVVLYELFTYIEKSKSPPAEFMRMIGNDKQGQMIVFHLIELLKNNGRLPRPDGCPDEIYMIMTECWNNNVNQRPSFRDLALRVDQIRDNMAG
High affinity nerve growth factor receptor, sequence (P04629 whole entry, the tested form may be a part): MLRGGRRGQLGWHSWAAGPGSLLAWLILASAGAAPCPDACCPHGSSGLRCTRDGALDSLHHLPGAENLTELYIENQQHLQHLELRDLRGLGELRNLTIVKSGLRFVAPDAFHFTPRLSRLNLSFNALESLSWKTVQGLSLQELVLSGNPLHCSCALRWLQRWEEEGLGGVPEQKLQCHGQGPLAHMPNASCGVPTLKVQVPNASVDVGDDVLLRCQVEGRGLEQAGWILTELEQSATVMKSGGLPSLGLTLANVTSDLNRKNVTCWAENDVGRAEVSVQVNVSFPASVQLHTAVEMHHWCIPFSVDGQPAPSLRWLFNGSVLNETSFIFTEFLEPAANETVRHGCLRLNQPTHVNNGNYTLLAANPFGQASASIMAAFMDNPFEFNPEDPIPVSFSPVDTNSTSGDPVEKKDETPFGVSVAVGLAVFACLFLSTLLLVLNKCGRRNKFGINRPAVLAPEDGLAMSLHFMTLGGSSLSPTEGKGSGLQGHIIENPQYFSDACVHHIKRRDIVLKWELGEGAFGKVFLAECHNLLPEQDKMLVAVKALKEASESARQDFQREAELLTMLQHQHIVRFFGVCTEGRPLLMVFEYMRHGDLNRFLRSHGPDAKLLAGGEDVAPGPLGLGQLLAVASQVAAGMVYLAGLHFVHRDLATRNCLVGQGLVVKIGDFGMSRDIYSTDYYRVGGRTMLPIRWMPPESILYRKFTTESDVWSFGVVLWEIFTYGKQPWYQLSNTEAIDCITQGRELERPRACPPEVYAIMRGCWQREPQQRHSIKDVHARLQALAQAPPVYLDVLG

| Structure (SMILES) | Peff ([1]; BLD = below limit of detection) | IC50 [2] | IC50 [3] | IC50 [4] | IC50 [5] | Kinetic solubility [6] | IC50 [7] | IC50 [8] | % control [9] | IC50 [10] | IC50 [11] | Peff [1] | % control [12] | IC50 [13] | IC50 [14] | IC50 [15] |
| --- | --- | --- | --- | --- | --- | --- | --- | --- | --- | --- | --- | --- | --- | --- | --- | --- |
| NS(=O)(=O)c1ccc(CNc2ccnc(Nc3cccc(NC(=O)N4CCCC4)c3)n2)cc1 | Bld | > 10 µM | 0.033 µM | > 10 µM | > 10 µM | 147 µM | > 10 µM | > 10 µM | 62% | > 10 µM | 0.305 µM | – | – | – | – | – |
| NS(=O)(=O)c1ccc(CNc2nc(Nc3cccc(NC(=O)N4CCCC4)c3)ncc2C2CC2)cc1 | – | – | – | > 10 µM | > 10 µM | 85.6 µM | > 10 µM | > 10 µM | 107% | – | – | 2.6 10^-6 cm/s | 61% | 0.477 µM | 0.128 µM | 2.92 µM |
